# Source: ChEMBL document CHEMBL1122970, “Synthesis and antitumor and antiviral activities of a series of 1-beta-D-ribofuranosyl-5-halocytosine (5-halocytidine) cyclic 3',5'-monophosphates” (1985)
# Several values for one entry are separate records, joined by “and”; a condition that tells them apart may be missing. Equal values may be shown once. Activity calls are given as the source filed them. The rule behind the calls is not given here.
# Legend:
# Vaccinia virus [1] = assay: In vitro antiviral activity against Vaccinia virus strain Elstree was evaluated in african green monkey kidney; format: functional, Orthopoxvirus vaccinia
# Human alphaherpesvirus 1 [2] = assay: Antiviral activity against Herpes simplex virus -1 strain KOS was evaluated in african green monkey kidney; format: functional
# P388 [3] = assay: In vitro antitumor activity against P388 cell line in mice; B indicates inactive at 10e-1 mmol/L; format: functional, cell-based; details: Mus musculus
# In short: (§1)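 Cells at 1 × 10⁶ cells/mL were incubated with filter-sterilized compound in growth medium, in duplicate, at log concentrations from 1 × 10⁻⁹ to 1 × 10⁻⁴ M. After 48 h at 37 °C, Coulter counts were taken and growth was expressed as a percentage of untreated controls. ID₅₀ is the concentration giving 50% growth inhibition.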
# [4] = tested on: Mammalian orthoreovirus 3; assay: Antiviral activity against Reovirus type 3 strain Abney was evaluated in african green monkey kidney; format: functional
# In short: (§2)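 Confluent Vero monolayers (4 × 10⁴ cells/well, EMEM with 10% heat-inactivated newborn bovine serum, 24 h at 37 °C, 5% CO₂) were infected per well with Cox B1 200, Reo 3 470 or VSV 2 TCID₅₀ units. After 30 min adsorption, compound was added at seven 0.5-log steps, final 5 × 10⁻⁶ to 5 × 10⁻³ M, in duplicate wells. CPE was scored microscopically 0–4 at 72 h to give VR, and ED₅₀ was checked on crystal-violet-stained plates.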
# Human alphaherpesvirus 2 [5] = assay: Antiviral activity against Herpes simplex virus -2 strain MS was evaluated in african green monkey kidney; format: functional
# Vero = assay: In vitro cytotoxicity against Vero cells.; format: functional, Chlorocebus sabaeus
# Human respirovirus 3 [6] = assay: Antiviral activity against Para influenza virus type 3 strain C243 was evaluated in african green monkey kidney; format: functional
# L1210 [7] = assay: In vitro antitumor activity against L1210 cell line in mice; B indicates inactive at 10e-1 mmol/L; format: functional, cell-based; details: Mus musculus; in short: as §1
# [8] = tested on: Vesicular stomatitis virus; assay: In vitro antiviral activity against Vesicular stomatitis virus strain indiana was evaluated in african green monkey kidney; format: functional; in short: as §2
# [9] = tested on: Mammalian orthoreovirus 3; assay: In vitro antiviral activity against Reovirus type 3 strain Abney was evaluated in african green monkey kidney; format: functional; in short: as §2
# Coxsackievirus B1 [10] = assay: Antiviral activity against Coxsackie B1 strain HA 201468 was evaluated in african green monkey kidney; format: functional; in short: as §2
# Human alphaherpesvirus 1 [11] = assay: In vitro antiviral activity against Herpes simplex virus -1 strain KOS was evaluated in african green monkey kidney; format: functional
# Human respirovirus 3 [12] = assay: In vitro antiviral activity against Para influenza virus type 3 strain C243 was evaluated in african green monkey kidney; format: functional
# Human alphaherpesvirus 2 [13] = assay: In vitro antiviral activity against Herpes simplex virus -2 strain MS was evaluated in african green monkey kidney; format: functional
# Vaccinia virus [14] = assay: Antiviral activity against Vaccinia virus strain Elstree was evaluated in african green monkey kidney; format: functional, Orthopoxvirus vaccinia
# Coxsackievirus B1 [15] = assay: In vitro antiviral activity against Coxsackie B1 strain HA 201468 was evaluated in african green monkey kidney; format: functional; in short: as §2
# [16] = tested on: Vesicular stomatitis virus; assay: Antiviral activity against Vesicular stomatitis virus strain indiana was evaluated in african green monkey kidney; format: functional; in short: as §2
# L1210 [17] = assay: In vitro antitumor activity against L1210 cell line in mice.; format: functional, Mus musculus; in short: as §1
# P388 [18] = assay: In vitro antitumor activity against P388 cell line in mice.; format: functional, Mus musculus; in short: as §1
# Human alphaherpesvirus 1 [19] = assay: Antiviral activity against Herpes simplex virus -1 strain MS was evaluated in african green monkey kidney; format: functional
SMILES,Virus rating (Vaccinia virus [1]),ED50 (Human alphaherpesvirus 1 [2]) [µM],ID50 (P388 [3]),ED50 [4] [µM],ED50 (Human alphaherpesvirus 2 [5]) [µM],Cytotoxicity (Vero),ED50 (Human respirovirus 3 [6]) [µM],ID50 (L1210 [7]),Virus rating [8],Virus rating [9],ED50 (Coxsackievirus B1 [10]) [µM],Virus rating (Human alphaherpesvirus 1 [11]),Virus rating (Human respirovirus 3 [12]),Virus rating (Human alphaherpesvirus 2 [13]),ED50 (Vaccinia virus [14]) [µM],Virus rating (Coxsackievirus B1 [15]),ED50 [16] [µM],ID50 (L1210 [17]) [µM],ID50 (P388 [18]) [µM],ED50 (Human alphaherpesvirus 1 [19]) [µM]
N.Nc1nc(=O)n([C@@H]2O[C@@H]3CO[PH](O)(O)O[C@H]3[C@H]2O)cc1I,0,> 5000,inactive,> 5000,> 5000,2 mM l-1 and 5 mM l-1,> 5000,inactive,0.2,0,> 5000,0,0,0,> 5000,0,> 5000,,,
Cl.Nc1nc(=O)n([C@@H]2O[C@H](CO)[C@@H](O)[C@H]2O)cc1F,1.3,20,,,< 0.5,,130,,,,,1,0.8,2.1,5e-05,,,2.6,3,
N.Nc1nc(=O)n([C@@H]2O[C@@H]3CO[PH](O)(O)O[C@H]3[C@H]2O)cc1Br,0.1,> 5000,inactive,> 5000,5000,2 mM l-1 and 5 mM l-1,> 5000,inactive,0,0,> 5000,0.1,0,0.2,5000,0,> 5000,,,
Nc1nc(=O)[nH]cc1F [FLUCYTOSINE],0,> 5000,inactive,,> 5000,5 mM,> 5000,inactive,,,,0,0.4,0.5,> 5000,,,,,
N.Nc1nc(=O)n([C@@H]2O[C@@H]3CO[PH](O)(O)O[C@H]3[C@H]2O)cc1Cl,0,> 5000,inactive,> 5000,> 5000,5 mM,> 5000,inactive,0,0,> 5000,0,0,0.1,> 5000,0,> 5000,,,
Nc1nc(=O)n([C@@H]2O[C@H](COP(=O)(O)O)[C@@H](O)[C@H]2O)cc1F,1.4,,,,< 0.5,,20,,,,,1.2,1,2,9e-05,,,3.4,3.1,20
N.Nc1nc(=O)n([C@@H]2O[C@@H]3CO[PH](O)(O)O[C@H]3[C@H]2O)cc1F,0.6,220,,> 5000,92,0.2 mM l-1 and 0.5 mM l-1,> 5000,,0.2,0,> 5000,0.6,0.1,0.9,290,0,5000,0.31,0.31,
Nc1ccn([C@@H]2O[C@H](CO)[C@@H](O)[C@@H]2O)c(=O)n1 [CYTARABINE],2.8,0.34,,,1.1,0.0005 mM,> 500,,,,,2.7,0,2.7,0.34,,,2.5,1.2,
